Assay results gathered from unrelated publications.
Compare with care: the assays were run in different laboratories. Converted amounts (≈) assume the structure as drawn.
Organism: Bacillus subtilis

Structure (SMILES) | assay | test system | conditions | endpoint | result
O=C(O)CN1C(=O)/C(=C/c2ccc(-c3ccc(N(c4ccccc4)c4ccccc4)cc3)cc2)NC1=S | microbial killing, broth dilution | ATCC6633 | – | MBC | 3.9 µg/mL (≈ 7.71 µM)
O=C(O)c1ccc(-n2cc(/C=N/Nc3ccc(C(F)(F)F)cc3)c(-c3cccc(F)c3)n2)cc1 | microbial growth | ATCC6623 | – | MIC | 12.5 µg/mL (≈ 26.7 µM)
O=C(O)CN1C(=O)/C(=C/c2ccc(-c3ccc(N(c4ccccc4)c4ccccc4)cc3)c3ccccc23)NC1=S | microbial killing, broth dilution | ATCC6633 | – | MBC | > 1000 µg/mL
O=C(O)c1cn(C2CC2)c2cc(N3CCNCC3)c(F)cc2c1=O | microbial growth | 6633 | 1000 µg/mL | inhibition zone | 29 mm
N#CC(=Cc1ccc(Cl)cc1)C1=NC(=O)C(=Cc2cn(-c3ccccc3)nc2-c2ccccc2)S1 | microbial growth, well diffusion | – | 100000 µg/mL | inhibition zone | 22 mm
CN(/N=C/c1cn(-c2ccc(C(=O)O)cc2)nc1-c1ccc(F)cc1)c1ccccc1 | microbial growth | ATCC6623 | – | MIC | 12.5 µg/mL (≈ 30.2 µM)
N#CC(=Cc1cn(-c2ccccc2)nc1-c1ccccc1)C1=NC(=O)CS1 | microbial killing, broth dilution | – | – | MBC | 0.25 µg/mL (≈ 0.675 µM)
Cc1cc(N)c2ccccc2[n+]1CCCCCCCCCC[n+]1c(C)cc(N)c2ccccc21 | microbial growth, disc diffusion | – | 50 µg/disc | inhibition zone | 11 mm
O=C(O)CN1C(=O)/C(=C/c2c3ccccc3c(-c3ccc(N(c4ccccc4)c4ccccc4)cc3)c3ccccc23)SC1=S | microbial killing, broth dilution | ATCC6633 | – | MBC | > 1000 µg/mL
N#CC(=Cc1ccccc1O)C1=NC(=O)C(=Cc2cn(-c3ccccc3)nc2-c2ccccc2)S1 | microbial killing, broth dilution | – | – | MBC | 0.5 µg/mL (≈ 1.05 µM)
CC[C@H]1OC(=O)[C@H](C)[C@@H](O[C@H]2C[C@@](C)(OC)[C@@H](O)[C@H](C)O2)[C@H](C)[C@@H](O[C@@H]2O[C@H](C)C[C@H](N(C)C)[C@H]2O)[C@](C)(O)C[C@@H](C)/C(=N\OCOCCOC)[C@H](C)[C@@H](O)[C@]1(C)O | microbial growth, disc diffusion | ATCC6633 | 20000 µg/mL, 24 h | inhibition zone | 23 mm
O=C(O)CN1C(=O)/C(=C/c2ccc(-c3ccc(N(c4ccccc4)c4ccccc4)cc3)cc2)SC1=S | microbial killing, broth dilution | ATCC6633 | – | MBC | 1.95 µg/mL (≈ 3.73 µM)
Cc1c(NC(=O)CC2=NC(=O)CS2)c(=O)n(-c2ccccc2)n1C | microbial growth, well diffusion | – | 100000 µg/mL | inhibition zone | 26 mm
